Key:
[1] = biological target: T1, Peroxisome proliferator-activated receptor alpha (Homo sapiens, UniProt Q07869); assay: Inhibition of PPARalpha (unknown origin)
T1 sequence (Q07869 whole entry): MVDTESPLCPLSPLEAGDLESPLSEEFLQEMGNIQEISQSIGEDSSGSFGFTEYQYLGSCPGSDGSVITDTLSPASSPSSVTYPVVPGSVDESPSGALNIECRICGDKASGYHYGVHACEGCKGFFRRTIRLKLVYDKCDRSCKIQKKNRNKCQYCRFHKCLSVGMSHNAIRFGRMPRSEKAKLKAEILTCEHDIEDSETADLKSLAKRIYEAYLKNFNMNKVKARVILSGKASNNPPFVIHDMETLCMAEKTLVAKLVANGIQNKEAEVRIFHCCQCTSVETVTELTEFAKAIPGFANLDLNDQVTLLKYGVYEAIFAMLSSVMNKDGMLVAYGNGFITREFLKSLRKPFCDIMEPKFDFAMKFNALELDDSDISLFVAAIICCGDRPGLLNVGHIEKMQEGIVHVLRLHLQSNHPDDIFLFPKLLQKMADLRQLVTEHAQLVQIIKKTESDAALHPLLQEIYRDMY

Mus musculus [2] = species: Mus musculus; assay: Toxicity in C57B6 DIO mouse assessed as elevation of alanine aminotransferase at 0.3 mg/g of food after 31 days; type: organism-based; settings: in vivo, po, 744 h
[3] = AUC in Beagle dog at 5 mg/kg, po; settings: plasma
Mus musculus [4] = species: Mus musculus; assay: Antidiabetic activity in C57B6 DIO mouse assessed as reduction in fed insulin level at 0.3 mg/g of food after 31 days by HPLC analysis relative to untreated control; type: functional; design: scale not given: the % may be the effect or the level left
In short: (§1)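 Male C57B6 mice, 5.5–7 months old, kept on a 35.5% fat diet for 4 months. Compound was mixed into food at 0.3 mg drug/g food for 31 days. Controls received diet 12492. Glucose and insulin were measured fed and fasting.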

[5] = biological target: T2, Peroxisome proliferator-activated receptor gamma (Homo sapiens, UniProt P37231); assay: Inhibition of PPARgamma (unknown origin)
T2 sequence (P37231 whole entry): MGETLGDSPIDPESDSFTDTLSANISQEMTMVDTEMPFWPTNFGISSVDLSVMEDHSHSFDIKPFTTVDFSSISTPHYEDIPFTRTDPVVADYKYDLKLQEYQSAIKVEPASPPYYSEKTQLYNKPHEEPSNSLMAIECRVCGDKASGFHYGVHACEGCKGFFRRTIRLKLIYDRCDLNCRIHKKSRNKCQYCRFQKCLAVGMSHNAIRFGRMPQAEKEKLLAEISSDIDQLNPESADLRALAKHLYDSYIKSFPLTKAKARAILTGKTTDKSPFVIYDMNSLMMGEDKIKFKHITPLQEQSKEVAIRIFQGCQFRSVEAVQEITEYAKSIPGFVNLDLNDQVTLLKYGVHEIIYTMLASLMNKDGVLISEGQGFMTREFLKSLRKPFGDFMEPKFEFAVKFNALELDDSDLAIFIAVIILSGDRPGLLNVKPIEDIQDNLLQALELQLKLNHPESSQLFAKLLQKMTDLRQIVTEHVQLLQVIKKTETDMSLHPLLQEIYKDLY

[6] = Cmax in Beagle dog at 5 mg/kg, po; settings: in vivo
[7] = Half life in Beagle dog at 5 mg/kg, po; settings: in vivo
[8] = Half life in C57B6 mouse at 10 mg/kg, po; type: ADME, organism-based; design: dose 10 mg/kg, route oral; settings: in vivo
In short: (§2)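 Male C57B6 mice. IV dose of 2 mg/kg in 50% DMSO/50% PEG200. Oral dose of 10 mg/kg in 2% Tween/0.5% methyl cellulose in water. Values are PK parameters from the iv and po arms.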

[9] = Cmax in Sprague-Dawley rat at 10 mg/kg, po; type: ADME, organism-based; design: dose 10 mg/kg, route oral; settings: in vivo
In short: (§3)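 SD rats received 2 mg/kg iv in 50% DMSO/50% PEG200, or 10 mg/kg po in 2% Tween/0.5% methyl cellulose in water. PK parameters come from each route.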

[10] = Half life in Sprague-Dawley rat at 2 mg/kg, iv; type: ADME, organism-based; design: dose 2 mg/kg, route intravenous; settings: in vivo; in short: as §3
Mus musculus [11] = species: Mus musculus; assay: Antidiabetic activity in C57B6 DIO mouse assessed as reduction in fed glucose level at 0.3 mg/g of food after 31 days by HPLC analysis relative to untreated control; type: functional; design: scale not given: the % may be the effect or the level left; in short: as §1
[12] = Oral bioavailability in C57B6 mouse at 10 mg/kg; type: ADME, organism-based; settings: in vivo; in short: as §2
Canis familiaris = assay: Toxicity in dog at 100 to 1000 mg/kg; type: organism-based, Canis lupus familiaris; design: dose 100-1000 mg/kg; settings: in vivo
In short: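 Dogs were dosed at 100, 300 and 1000 mg/kg in a 14-day safety assessment and metabolism study.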

[13] = biological target: T3, Peroxisome proliferator-activated receptor delta (Homo sapiens, UniProt Q03181); assay: Inhibition of PPARbeta (unknown origin)
T3 sequence (Q03181 whole entry): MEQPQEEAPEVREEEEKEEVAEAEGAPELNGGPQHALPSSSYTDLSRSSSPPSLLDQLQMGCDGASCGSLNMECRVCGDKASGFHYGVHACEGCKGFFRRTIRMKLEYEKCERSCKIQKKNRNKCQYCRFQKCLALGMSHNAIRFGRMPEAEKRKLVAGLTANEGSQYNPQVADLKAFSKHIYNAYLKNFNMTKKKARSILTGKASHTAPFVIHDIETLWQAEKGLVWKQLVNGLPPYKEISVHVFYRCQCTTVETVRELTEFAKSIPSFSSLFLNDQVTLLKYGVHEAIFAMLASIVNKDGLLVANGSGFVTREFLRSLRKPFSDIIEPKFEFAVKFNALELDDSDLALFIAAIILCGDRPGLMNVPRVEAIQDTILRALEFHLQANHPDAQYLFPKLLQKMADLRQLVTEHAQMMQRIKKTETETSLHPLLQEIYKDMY

[14] = Cmax in C57B6 mouse at 10 mg/kg, po; type: ADME, organism-based; design: dose 10 mg/kg, route oral; settings: in vivo; in short: as §2
[15] = Volume of distribution at steady state in Beagle dog at 2 mg/kg, iv; type: ADME, organism-based, Canis lupus familiaris; design: dose 2 mg/kg, route intravenous; settings: in vivo, read-out: Vdss
In short: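 Male dogs were given 2 mg/kg intravenously in 50% DMSO/50% PEG200.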

[16] = Half life in human liver microsomes; type: ADME, Microsome
[17] = Volume of distribution at steady state in Sprague-Dawley rat at 2 mg/kg, iv; type: ADME, organism-based; design: dose 2 mg/kg, route intravenous; settings: in vivo, read-out: Vdss
In short: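 Sprague-Dawley rats given a single iv dose of 2 mg/kg in 50% DMSO/50% PEG200. A separate oral arm received 10 mg/kg in 2% Tween/0.5% methyl cellulose in water.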

[18] = Half life in rat liver microsomes; type: ADME, Microsome
[19] = AUC in Sprague-Dawley rat at 2 mg/kg, iv; type: ADME, organism-based; design: dose 2 mg/kg, route intravenous; settings: plasma; in short: as §3
[20] = AUC in C57B6 mouse at 2 mg/kg, iv; type: ADME, organism-based; design: dose 2 mg/kg, route intravenous; settings: plasma; in short: as §2
Mus musculus [21] = species: Mus musculus; assay: Antidiabetic activity in C57B6 DIO mouse assessed as reduction in fasting insulin level at 0.3 mg/g of food after 31 days by HPLC analysis relative to untreated control; type: functional; design: scale not given: the % may be the effect or the level left; in short: as §1
[22] = biological target: 11-beta-hydroxysteroid dehydrogenase 1 (Mus musculus, UniProt P50172); assay: Inhibition of mouse 11beta-HSD1 expressed in CHO cells […] incubated for 30 mins prior to substrate addition measured after 120 mins by chemiluminescence assay; type: cell-based
In short: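 Cell-based assay run in duplicate. Compounds were tested as 11-point 2-fold dilutions, and IC50 was derived. Lower assay threshold was 10 nM.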

Sequence of 11-beta-hydroxysteroid dehydrogenase 1 (P50172 whole entry): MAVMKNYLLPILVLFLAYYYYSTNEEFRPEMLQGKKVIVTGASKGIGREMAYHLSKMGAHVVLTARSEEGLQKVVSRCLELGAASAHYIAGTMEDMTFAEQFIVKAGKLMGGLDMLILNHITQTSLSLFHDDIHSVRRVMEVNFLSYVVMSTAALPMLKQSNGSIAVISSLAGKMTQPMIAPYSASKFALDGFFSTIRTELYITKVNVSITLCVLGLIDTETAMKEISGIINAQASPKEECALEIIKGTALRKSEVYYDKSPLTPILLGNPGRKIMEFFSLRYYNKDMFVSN

For `C[C@@H]1CN(c2ccc(F)cc2C(F)(F)F)CCN1S(=O)(=O)c1ccc([C@@](O)(C(N)=O)C(F)(F)F)s1`, the IC50 [1] was > 100 µM, the Activity (Mus musculus [2]) was “Non-toxic” and the AUC [3] was 43500 ng·h/mL. For the same compound, the Activity (Mus musculus [4]) was 44%, the IC50 [5] was > 100 µM and the Cmax [6] was 1440 ng/mL. For the same compound, the half-life [7] was 17.2 h, the half-life [8] was 4.8 h and the Cmax [9] was 656 ng/mL. The half-life [10] was 8.6 h, the Activity (Mus musculus [11]) was 19% and the bioavailability [12] was 67%. For the same compound, the Activity (Canis familiaris) was “Non-toxic”, the IC50 [13] was > 100 µM and the Cmax [14] was 987 ng/mL. The Vd [15] was 1.8 L/kg, the half-life [16] was > 0.5 h and the Vd [17] was 3.8 L/kg. For the same compound, the half-life [18] was > 0.5 h, the AUC [19] was 4310 ng·h/mL and the AUC [20] was 3600 ng·h/mL. It also gave an Activity (Mus musculus [21]) of 33% and an IC50 [22] of 0.01 µM.

Reference: ChEMBL document CHEMBL2321820, “Discovery of HSD-621 as a Potential Agent for the Treatment of Type 2 Diabetes” (ACS Med Chem Lett, 2013)
